Assay results reported in ChEMBL document CHEMBL3593207, “Imidazole clubbed 1,3,4-oxadiazole derivatives as potential antifungal agents” (2015).

What was measured:
Type in all cases: functional
Candida tropicalis [1] = assay: Antifungal activity against clinical isolates of Candida tropicalis 2029 by broth microdilution assay
Outline: (§1)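 CLSI M27-A3 broth microdilution. Compounds diluted to 1 mg/ml in 1% DMSO. Fluconazole (1 mg/ml) served as positive control, 1% DMSO as vehicle control, with media and culture controls. Triplicate at each concentration, repeated thrice. Inocula came from YPDA stocks subcultured in broth for 48 h at 37 °C.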

Candida albicans [2] = assay: Antifungal activity against Candida albicans ATCC 10261 by broth microdilution assay; outline: as §1
Candida tropicalis [3] = assay: Antifungal activity against Candida tropicalis ATCC 750 by broth microdilution assay; outline: as §1
Candida tropicalis [4] = assay: Antifungal activity against clinical isolates of Candida tropicalis 2356 by broth microdilution assay; outline: as §1
Candida albicans [5] = assay: Antifungal activity against clinical isolates of Candida albicans 2367 by broth microdilution assay; outline: as §1
Candida albicans [6] = assay: Antifungal activity against clinical isolates of Candida albicans 2323 by broth microdilution assay; outline: as §1
Candida albicans [7] = assay: Antifungal activity against clinical isolates of Candida albicans 2779 by broth microdilution assay; outline: as §1

Measured: MIC

CCc1ccnc(-c2nccn2Cc2nnc(-c3ccccc3N)o2)c1
> 1000 µg/mL: Candida tropicalis [1] | Candida albicans [2] | Candida tropicalis [3] | Candida tropicalis [4] | Candida albicans [5] | Candida albicans [6] | Candida albicans [7]

CCc1ccnc(-c2nccn2Cc2nnc(-c3ccc(Cl)cc3Cl)o2)c1
> 1000 µg/mL: Candida tropicalis [1] | Candida albicans [2] | Candida tropicalis [3] | Candida tropicalis [4] | Candida albicans [5] | Candida albicans [6] | Candida albicans [7]
